Test results from publication PMC4358770 (Journal of medicinal chemistry, 2010).
Read-outs that look alike come from different tables or passages of the source. Values belong to the compound of their own block, whether it stands above or below them.

Tests used:
rabbit IOP [1] = conditions: topically applied to New Zealand white rabbits; cited from earlier work
rabbit IOP [2] = assay: IOP measurements in normotensive rabbits; assay type: in vivo, New Zealand white rabbits
How it was run: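 Male New Zealand white rabbits (2.5 ± 0.5 kg) on a 12 h/12 h light/dark cycle. Test compound was applied unilaterally to the cornea at 100 μM in 10 μL, with 0.9% saline vehicle in the contralateral eye. Design was blinded, with two baseline readings by rebound tonometer and follow-up to 8 h. Dose–response used 1 nM–100 μM, taking the maximal response per dose. […] Mean-time effect was the time from 50% maximal IOP decrease to 50% recovery. Mean ± SEM of 8–10 experiments.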

[3] = Chemical stability at pH 1.4 and 37 °C, monitored by HPLC; assay type: physicochemical; conditions: for t1/2 of hydrolysis at pH 1.4: pH 1.4, 37 °C, KCl/HCl buffer
[4] = Stability in human blood serum at 37 °C; assay type: in vitro ADME
turkey P2Y1 receptor = turkey P2Y1 receptor (Meleagris gallopavo, UniProt P49652); assay type: cell-based
[5] = pH 1.4, 37 °C; cited from earlier work
P2Y1R = conditions: read-out: EC50 at P2Y1R; cited from earlier work
[6] = cited from earlier work
[7] = pKa and ionization of the terminal phosphate/phosphonate; assay type: physicochemical; conditions: pH 7.4, terminal phosphate/phosphonate
NTPDase2 = target: T1, NTPDase2 (Homo sapiens, UniProt Q9Y5L3); assay: NTPDase2 hydrolysis assay; assay type: in vitro ADME; conditions: 100 μM substrate; vs 100 μM ATP set at 100%
T1 sequence (Q9Y5L3 1-495): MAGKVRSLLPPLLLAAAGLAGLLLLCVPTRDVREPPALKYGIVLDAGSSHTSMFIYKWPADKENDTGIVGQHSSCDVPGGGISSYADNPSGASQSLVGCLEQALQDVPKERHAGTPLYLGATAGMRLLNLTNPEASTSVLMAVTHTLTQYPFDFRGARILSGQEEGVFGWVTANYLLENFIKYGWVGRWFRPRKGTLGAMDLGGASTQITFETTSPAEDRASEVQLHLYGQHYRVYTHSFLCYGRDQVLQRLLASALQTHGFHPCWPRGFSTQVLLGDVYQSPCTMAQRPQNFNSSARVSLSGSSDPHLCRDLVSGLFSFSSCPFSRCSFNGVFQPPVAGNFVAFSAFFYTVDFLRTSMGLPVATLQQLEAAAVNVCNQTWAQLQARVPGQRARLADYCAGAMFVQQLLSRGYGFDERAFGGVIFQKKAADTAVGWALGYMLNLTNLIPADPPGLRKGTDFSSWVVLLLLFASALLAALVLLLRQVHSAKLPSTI
How it was run: (§1)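 Enzymes were transiently expressed in COS-7 cells. Crude protein extracts were made by sonication, 300g clearing at 4 °C and storage at −80 °C, with protein measured by Bradford. Extract was preincubated 3 min at 37 °C in Tris-Ringer buffer, pH 7.4. […] Activity of untransfected-cell extract was subtracted.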

NTPDase1 = target: T2, NTPDase1 (Homo sapiens, UniProt P49961); assay: NTPDase1 hydrolysis assay; assay type: in vitro ADME; conditions: 100 μM substrate; vs 100 μM ATP set at 100%
T2 sequence (P49961 1-510): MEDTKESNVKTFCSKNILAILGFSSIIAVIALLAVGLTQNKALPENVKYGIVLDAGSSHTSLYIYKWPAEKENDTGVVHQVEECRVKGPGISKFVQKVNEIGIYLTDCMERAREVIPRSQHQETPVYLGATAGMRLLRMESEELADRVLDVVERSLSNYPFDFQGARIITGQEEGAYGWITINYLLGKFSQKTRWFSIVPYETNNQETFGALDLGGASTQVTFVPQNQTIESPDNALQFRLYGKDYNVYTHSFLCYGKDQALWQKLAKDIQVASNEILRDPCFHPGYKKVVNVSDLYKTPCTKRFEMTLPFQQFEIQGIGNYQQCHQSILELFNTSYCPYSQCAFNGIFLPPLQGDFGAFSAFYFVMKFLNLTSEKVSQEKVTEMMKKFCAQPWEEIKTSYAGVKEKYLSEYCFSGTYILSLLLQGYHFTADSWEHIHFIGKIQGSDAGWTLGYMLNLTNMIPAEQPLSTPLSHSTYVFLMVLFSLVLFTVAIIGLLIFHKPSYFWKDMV

human NPP3 = target: T3, human NPP3 (Homo sapiens, UniProt O14638); assay: NPP3 hydrolysis assay; assay type: in vitro ADME; conditions: 100 μM substrate; vs 100 μM ATP set at 100%
T3 sequence (O14638 1-875): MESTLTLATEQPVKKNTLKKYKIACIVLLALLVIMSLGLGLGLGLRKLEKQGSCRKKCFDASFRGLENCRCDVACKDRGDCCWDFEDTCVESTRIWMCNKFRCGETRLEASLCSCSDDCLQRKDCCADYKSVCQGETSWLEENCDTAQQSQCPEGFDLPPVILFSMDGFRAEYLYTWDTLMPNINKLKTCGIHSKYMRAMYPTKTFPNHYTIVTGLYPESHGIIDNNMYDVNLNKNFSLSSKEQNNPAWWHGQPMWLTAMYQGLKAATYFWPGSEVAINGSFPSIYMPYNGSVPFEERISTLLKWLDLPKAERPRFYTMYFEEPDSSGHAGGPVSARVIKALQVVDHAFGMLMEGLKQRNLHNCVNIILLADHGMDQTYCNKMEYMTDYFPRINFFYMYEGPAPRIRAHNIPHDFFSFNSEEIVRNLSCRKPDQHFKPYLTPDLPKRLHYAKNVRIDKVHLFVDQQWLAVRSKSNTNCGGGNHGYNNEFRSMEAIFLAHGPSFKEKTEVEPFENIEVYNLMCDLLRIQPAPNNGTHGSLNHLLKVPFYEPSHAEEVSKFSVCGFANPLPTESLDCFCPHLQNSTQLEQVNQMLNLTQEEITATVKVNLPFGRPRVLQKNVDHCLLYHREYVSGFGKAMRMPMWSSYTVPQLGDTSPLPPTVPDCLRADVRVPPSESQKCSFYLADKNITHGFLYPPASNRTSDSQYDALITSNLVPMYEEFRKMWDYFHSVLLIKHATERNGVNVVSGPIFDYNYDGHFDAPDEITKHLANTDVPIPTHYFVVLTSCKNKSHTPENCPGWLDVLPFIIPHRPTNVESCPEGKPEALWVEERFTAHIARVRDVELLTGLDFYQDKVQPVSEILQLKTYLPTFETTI

NTPDase3 = target: T4, NTPDase3 (Homo sapiens, UniProt O75355); assay: NTPDase3 hydrolysis assay; assay type: in vitro ADME; conditions: 100 μM substrate; vs 100 μM ATP set at 100%
T4 sequence (O75355 1-529): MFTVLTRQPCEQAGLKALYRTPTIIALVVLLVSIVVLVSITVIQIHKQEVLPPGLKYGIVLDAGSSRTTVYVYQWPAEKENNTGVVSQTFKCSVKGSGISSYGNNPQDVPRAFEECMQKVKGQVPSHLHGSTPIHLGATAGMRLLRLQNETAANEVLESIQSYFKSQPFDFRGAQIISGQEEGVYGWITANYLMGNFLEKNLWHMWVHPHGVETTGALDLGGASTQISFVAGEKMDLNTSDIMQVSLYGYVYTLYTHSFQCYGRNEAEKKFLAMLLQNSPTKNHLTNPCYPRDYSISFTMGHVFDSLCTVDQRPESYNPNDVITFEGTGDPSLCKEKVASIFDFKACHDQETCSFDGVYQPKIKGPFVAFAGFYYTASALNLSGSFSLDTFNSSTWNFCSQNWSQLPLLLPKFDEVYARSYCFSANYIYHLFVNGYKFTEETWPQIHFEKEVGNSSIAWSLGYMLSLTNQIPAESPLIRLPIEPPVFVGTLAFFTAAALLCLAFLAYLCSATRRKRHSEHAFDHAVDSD
How it was run: as §1

[8] = target: calf intestine alkaline phosphatase (Bos taurus, UniProt P19111); assay: Hydrolysis by alkaline phosphatase; conditions: for resistance to hydrolysis by alkaline phosphatase: over 30 min at 37 °C; for degradation by alkaline phosphatase after 3 h: 0.2 mg analogue/77.5 μL, 12.5 units of AP, 37 °C
[9] = human blood serum/RPMI-1640, 37 °C

Sequence of calf intestine alkaline phosphatase (P19111 20-533): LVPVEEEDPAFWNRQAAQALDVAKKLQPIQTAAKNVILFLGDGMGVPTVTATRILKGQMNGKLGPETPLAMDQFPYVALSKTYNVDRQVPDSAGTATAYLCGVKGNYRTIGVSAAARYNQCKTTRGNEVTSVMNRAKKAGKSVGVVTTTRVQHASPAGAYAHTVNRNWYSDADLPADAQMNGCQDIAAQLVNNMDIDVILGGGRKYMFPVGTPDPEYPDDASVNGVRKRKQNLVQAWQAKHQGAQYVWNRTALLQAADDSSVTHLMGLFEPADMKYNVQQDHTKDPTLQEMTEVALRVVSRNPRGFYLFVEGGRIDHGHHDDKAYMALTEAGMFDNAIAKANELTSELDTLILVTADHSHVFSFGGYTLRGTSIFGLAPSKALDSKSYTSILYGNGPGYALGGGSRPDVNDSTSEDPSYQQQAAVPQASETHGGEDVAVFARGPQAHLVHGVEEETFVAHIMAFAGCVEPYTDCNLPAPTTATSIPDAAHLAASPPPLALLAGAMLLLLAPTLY
Sequence of turkey P2Y1 receptor (P49652 whole entry): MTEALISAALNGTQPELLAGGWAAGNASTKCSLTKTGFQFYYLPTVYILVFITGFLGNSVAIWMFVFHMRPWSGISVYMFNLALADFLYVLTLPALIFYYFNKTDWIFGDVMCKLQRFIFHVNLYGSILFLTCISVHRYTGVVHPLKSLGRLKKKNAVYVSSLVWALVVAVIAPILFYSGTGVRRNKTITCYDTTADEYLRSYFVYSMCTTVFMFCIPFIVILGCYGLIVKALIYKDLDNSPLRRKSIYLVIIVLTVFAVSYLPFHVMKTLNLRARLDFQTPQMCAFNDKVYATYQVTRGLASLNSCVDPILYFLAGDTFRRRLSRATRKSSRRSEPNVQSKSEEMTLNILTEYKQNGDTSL

Compound: Nc1ncnc2c1ncn2[C@@H]1O[C@H](COP(=O)(O)OP(=O)(O)OP(=O)(O)OC[C@@H]2O[C@H](n3cnc4c(N)ncnc43)[C@@H](O)[C@H]2O)[C@@H](O)[C@H]1O [Ap3A, diadenosine triphosphate]
- effect on IOP (increase or reduction) (rabbit IOP [1]): increase IOP

Compound: CC(C)OC(=O)CCC/C=C\C[C@@H]1[C@@H](CC[C@@H](O)CCc2ccccc2)[C@H](O)C[C@@H]1O [latanoprost]
- duration of the reduction in IOP (mean-time effect) (rabbit IOP [2]; commercial drug, 0.005%, 40 μL): 5.5 h

- hydrolysis of the starting material at pH 1.4 ([3]; pH 1.4, after 6 days): 15%
- degradation in human blood serum over 24 h [4, 9]: completely resistant
Compound: CSc1nc(N)c2ncn([C@@H]3O[C@H](COP(=O)(O)C(Cl)(Cl)P(=O)(O)O)[C@@H](O)[C@H]3O)c2n1 [analogue 14, 2-MeS-Rα,β-dichloromethylene-ADP]

Compound: BP(=O)(OC[C@H]1O[C@@H](n2cnc3c(N)nc(SC)nc32)[C@H](O)[C@@H]1O)OP(=O)(O)C(F)(F)P(=O)(O)O (stereo partly drawn) [analogue 10B, 2-MeS-adenosine-5′-O-(α-boranotriphosphate)-β,γ-CF2]
- t1/2 of hydrolysis at pH 1.4 [3]: ~8 h
- fold reduction in P2Y1R activity vs analogue 8 (turkey P2Y1 receptor; replacement of nonbridging oxygen with BH3): 3 fold

Compound: BP(=O)(OC[C@H]1O[C@@H](n2cnc3c(N)nc(SC)nc32)[C@H](O)[C@@H]1O)OP(=O)(O)CP(=O)(O)O (stereo partly drawn) [analogue 3, 2-MeS-α-B,β,γ-CH2-ATP]
- t1/2 of hydrolysis at pH 1.4 [5]: 14.5 h

- t1/2 of hydrolysis at pH 1.4 [3]: 65 h
- degradation in human blood serum over 24 h [4, 9]: 15%
Compound: CSc1nc(N)c2ncn([C@@H]3O[C@H](COP(=O)(O)OP(=O)(O)C(Cl)(Cl)P(=O)(O)O)[C@@H](O)[C@H]3O)c2n1 [analogue 9, β,γ-CCl2-2-MeS-ATP]
- duration of the reduction in IOP (mean-time effect) (rabbit IOP [2]; 100 μM, 10 μL): 4.5 h

Compound: Nc1ncnc2c1ncn2[C@@H]1O[C@H](COP(=O)(O)OP(=O)(O)OP(=O)(O)OP(=O)(O)OP(=O)(O)OC[C@H]2O[C@@H](n3cnc4c(N)ncnc43)[C@H](O)[C@@H]2O)[C@@H](O)[C@H]1O [Ap5A, diadenosine pentaphosphate]
- effect on IOP (increase or reduction) (rabbit IOP [1]): increase IOP

Compound: Nc1ncnc2c1ncn2[C@@H]1O[C@H](COP(=O)(O)OP(=O)(O)OP(=O)(O)OP(=O)(O)OC[C@H]2O[C@@H](n3cnc4c(N)ncnc43)[C@H](O)[C@@H]2O)[C@@H](O)[C@H]1O [Ap4A, diadenosine tetraphosphate]
- effect on IOP (increase or reduction) (rabbit IOP [1]): reduced

Compound: BP(=O)(OC[C@H]1O[C@@H](n2cnc3c(N)nc(SC)nc32)[C@H](O)[C@@H]1O)OP(=O)(O)CP(=O)(O)O (some centres unmarked) [analogue 3B]
- EC50 (P2Y1R): 17200 nM

Compound: Nc1ncnc2c1ncn2[C@@H]1O[C@H](COP(=O)(O)OP(=O)(O)OP(=O)(O)OP(=O)(O)O)[C@@H](O)[C@H]1O [Ap4, adenosine tetraphosphate]
- effect on IOP (increase or reduction) (rabbit IOP [1]): reduced

Compound: 2-MeS-α-borano-ATP (A-isomer) [analogue 4A]
- EC50 (P2Y1R): 2.6 nM

- fraction ionized at physiological pH [7]: 9%
Compound: CSc1nc(N)c2ncn([C@@H]3O[C@H](COP(=O)(O)OP(=O)(O)CP(=O)(O)O)[C@@H](O)[C@H]3O)c2n1 [analogue 1, 2-MeS-β,γ-CH2-ATP]
- t1/2 in human blood serum [6]: 12.1 h
- EC50 (P2Y1R): 80 nM
- duration of the reduction in IOP (mean-time effect) (rabbit IOP [2]; 100 μM, 10 μL): 3.5 h

Compound: BP(=O)(OC[C@H]1O[C@@H](n2cnc3c(N)nc(SC)nc32)[C@H](O)[C@@H]1O)OP(=O)(O)C(Cl)(Cl)P(=O)(O)O (stereo partly drawn) [analogue 12B, 2-MeS-adenosine-5′-O-(α-boranotriphosphate)-β,γ-CCl2]
- relative hydrolysis by NTPDase2 (NTPDase2): completely resistant
- relative hydrolysis by NTPDase1 (NTPDase1): completely resistant
- relative hydrolysis by NPP3 (human NPP3): completely resistant
- relative hydrolysis by NTPDase3 (NTPDase3): completely resistant
- fold less potent at P2Y1R than the A isomer 12A (turkey P2Y1 receptor; B isomer vs A isomer): 2 fold

Compound: α-B,β,γ-CH2-ATP [analogue 2]
- t1/2 of hydrolysis at pH 1.4 [5]: 19 h

Compound: BP(=O)(OCC1OC(n2cnc3c(N)nc(SC)nc32)C(O)C1O)OP(=O)(O)C(F)(F)P(=O)(O)O (stereo not drawn) [analogue 10, α-borano-β,γ-CF2-2-MeS-ATP]
- resistance to hydrolysis by alkaline phosphatase [8]: completely resistant

- half-life at 0.248 mM ([4]; human, human blood serum diluted with RPMI-1640 medium): 23.5 h
- degradation by alkaline phosphatase after 3 h [8]: 87%
Compound: CSc1nc(N)c2ncn([C@@H]3O[C@H](COP(=O)(O)OP(=O)(O)O)[C@@H](O)[C@H]3O)c2n1 [analogue 7, 2-MeS-ADP]

- starting material remaining at pH 1.4 ([3]; pH 1.4, after 30 days): 61%
Compound: CSc1nc(N)c2ncn([C@@H]3O[C@H](COP(=O)(O)C(F)(F)P(=O)(O)O)[C@@H](O)[C@H]3O)c2n1 [analogue 13, 2-MeS-adenosine-5′-O-diphosphate-α,β-difluoromethylene]

Compound: Nc1ncnc2c1ncn2[C@@H]1O[C@H](COP(=O)(O)OP(=O)(O)O)[C@@H](O)[C@H]1O [ADP]
- half-life in human blood serum [4, 9]: 1.4 h
- degradation by alkaline phosphatase after 3 h [8]: completely degraded

Compound: BP(=O)(OCC1OC(n2cnc3c(N)nc(SC)nc32)C(O)C1O)OP(=O)(O)C(Cl)(Cl)P(=O)(O)O (stereo not drawn) [analogue 12, α-borano-β,γ-CCl2-2-MeS-ATP]
- resistance to hydrolysis by alkaline phosphatase [8]: completely resistant
